# Experimental data: ChEMBL document CHEMBL4014350, “Alkoxyurea-Based Histone Deacetylase Inhibitors Increase Cisplatin Potency in Chemoresistant Cancer Cell Lines” (J Med Chem, 2017)
# Calls of active or inactive are those of the source. The rule behind the calls is not given here.
# Key:
# [1] = molecular target: T1, Histone deacetylase 1/6 (Homo sapiens) (UniProt Q13547+Q9UBN7); assay: Inhibition of HDAC1/HDAC6 in human Cal27CisR cells assessed as potentiation of 20 uM cisplatin-induced cytotoxicity by measuring combination index at 1000 nM preincubated for 48 hrs followed by cisplatin treatment measured after 72 hrs by MTT assay
# [2] = molecular target: T1, Histone deacetylase 1/6 (Homo sapiens); assay: Inhibition of HDAC1/HDAC6 in human Cal27CisR cells assessed as potentiation of 3.16 uM cisplatin-induced cytotoxicity by measuring combination index at 1000 nM preincubated for 48 hrs followed by cisplatin treatment measured after 72 hrs by MTT assay
# [3] = molecular target: T1, Histone deacetylase 1/6 (Homo sapiens); assay: Inhibition of HDAC1/HDAC6 in human Cal27CisR cells assessed as potentiation of 10 uM cisplatin-induced cytotoxicity by measuring combination index at 1500 nM preincubated for 48 hrs followed by cisplatin treatment measured after 72 hrs by MTT assay
# CAL-27 [4] = assay: Potentiation of 1 uM cisplatin-induced cytotoxicity against human CAL27 cells assessed as decrease in cell viability by measuring combination index at 1000 uM preincubated for 48 hrs followed by cisplatin treatment measured after 72 hrs by MTT assay; format: functional; settings: in the assay text read “at 1000 nM” for “at 1000 uM”
# Summary of the method: (§1)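 Cal27 and cisplatin-resistant Cal27CisR cells were preincubated with the HDAC inhibitor for 48 h, then given cisplatin in combination. Viability was read by MTT after 72 h. The combination index was computed by the Chou–Talalay method: CI > 1 is antagonism, CI = 1 is additive, and CI < 0.9 is synergism. Points with fraction affected below 0.20 were flagged.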
# [5] = molecular target: T1, Histone deacetylase 1/6 (Homo sapiens); assay: Inhibition of HDAC1/HDAC6 in human Cal27CisR cells assessed as potentiation of 10 uM cisplatin-induced cytotoxicity by measuring combination index at 1000 nM preincubated for 48 hrs followed by cisplatin treatment measured after 72 hrs by MTT assay
# CAL-27 [6] = assay: Potentiation of 0.5 uM cisplatin-induced cytotoxicity against human CAL27 cells assessed as decrease in cell viability by measuring combination index at 1000 uM preincubated for 48 hrs followed by cisplatin treatment measured after 72 hrs by MTT assay; format: functional
# Summary of the method: as §1
# CAL-27 [7] = assay: Potentiation of 2 uM cisplatin-induced cytotoxicity against human CAL27 cells assessed as decrease in cell viability by measuring combination index at 1000 uM preincubated for 48 hrs followed by cisplatin treatment measured after 72 hrs by MTT assay; format: functional; settings: in the assay text read “at 1000 nM” for “at 1000 uM”
# Summary of the method: (§2)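 HDAC inhibitor was added 48 h before cisplatin, then cells were exposed to cisplatin for 72 h and viability was read by MTT assay. Combination index was computed by the Chou–Talalay method: CI > 1 is antagonism, CI = 1 additive, CI < 0.9 synergism. Points with fraction affected below 0.20 were flagged.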
# CAL-27 [8] = assay: Potentiation of 0.5 uM cisplatin-induced cytotoxicity against human CAL27 cells assessed as decrease in cell viability by measuring combination index at 2000 uM preincubated for 48 hrs followed by cisplatin treatment measured after 72 hrs by MTT assay; format: functional
# Summary of the method: as §1
# CAL-27 [9] = assay: Potentiation of 2 uM cisplatin-induced cytotoxicity against human CAL27 cells assessed as decrease in cell viability by measuring combination index at 900 uM preincubated for 48 hrs followed by cisplatin treatment measured after 72 hrs by MTT assay; format: functional; settings: in the assay text read “at 900 nM” for “at 900 uM”
# Summary of the method: as §2
# CAL-27 [10] = assay: Potentiation of 0.5 uM cisplatin-induced cytotoxicity against human CAL27 cells assessed as decrease in cell viability by measuring combination index at 900 uM preincubated for 48 hrs followed by cisplatin treatment measured after 72 hrs by MTT assay; format: functional
# Summary of the method: as §1
# CAL-27 [11] = assay: Potentiation of cisplatin-induced apoptosis in human CAL27 cells at 1 uM preincubated for 48 hrs followed by cisplatin treatment for 6 hrs measured after 24 hrs by propidium iodide dye-based flow cytometry; format: functional, cell-based
# [12] = molecular target: T1, Histone deacetylase 1/6 (Homo sapiens); assay: Inhibition of HDAC1/HDAC6 in human Cal27CisR cells assessed as potentiation of 20 uM cisplatin-induced cytotoxicity by measuring combination index at 1500 nM preincubated for 48 hrs followed by cisplatin treatment measured after 72 hrs by MTT assay
# [13] = molecular target: T1, Histone deacetylase 1/6 (Homo sapiens); assay: Inhibition of HDAC1/HDAC6 in human Cal27CisR cells assessed as potentiation of 1 uM cisplatin-induced cytotoxicity by measuring combination index at 1000 uM preincubated for 48 hrs followed by cisplatin treatment measured after 72 hrs by MTT assay; format: cell-based
# Summary of the method: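 Cal27CisR cells preincubated 48 h with the HDAC inhibitor, then exposed to cisplatin for 72 h. Viability read by MTT. Combination index calculated by the Chou–Talalay method: CI > 1 antagonism, CI = 1 additive, CI < 0.9 synergism. Points with fraction affected below 0.20 are flagged. Values are the mean of three experiments.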
# [14] = molecular target: T1, Histone deacetylase 1/6 (Homo sapiens); assay: Inhibition of HDAC1/HDAC6 in human Cal27CisR cells assessed as potentiation of 20 uM cisplatin-induced cytotoxicity by measuring combination index at 900 nM preincubated for 48 hrs followed by cisplatin treatment measured after 72 hrs by MTT assay
# [15] = molecular target: T1, Histone deacetylase 1/6 (Homo sapiens); assay: Inhibition of HDAC1/HDAC6 in human Cal27CisR cells assessed as potentiation of 5 uM cisplatin-induced cytotoxicity by measuring combination index at 1500 uM preincubated for 48 hrs followed by cisplatin treatment measured after 72 hrs by MTT assay; format: cell-based
# Summary of the method: as §1
# [16] = molecular target: T1, Histone deacetylase 1/6 (Homo sapiens); assay: Inhibition of HDAC1/HDAC6 in human Cal27CisR cells assessed as potentiation of 3.16 uM cisplatin-induced cytotoxicity by measuring combination index at 1500 nM preincubated for 48 hrs followed by cisplatin treatment measured after 72 hrs by MTT assay
# CAL-27 [17] = assay: Potentiation of cisplatin-induced apoptosis in human CAL27 cells at 0.5 uM preincubated for 48 hrs followed by cisplatin treatment for 6 hrs measured after 24 hrs by propidium iodide dye-based flow cytometry; format: functional, cell-based
# CAL-27 [18] = assay: Potentiation of 0.316 uM cisplatin-induced cytotoxicity against human CAL27 cells assessed as decrease in cell viability by measuring combination index at 500 nM preincubated for 48 hrs followed by cisplatin treatment measured after 72 hrs by MTT assay
# CAL-27 [19] = assay: Potentiation of cisplatin-induced apoptosis in human CAL27 cells at 0.5 uM preincubated for 48 hrs followed by cisplatin treatment for 6 hrs measured after 24 hrs by propidium iodide dye-based flow cytometry (reference value: 21.8%); format: functional
# T1 sequence (Q13547 whole entry, looked up): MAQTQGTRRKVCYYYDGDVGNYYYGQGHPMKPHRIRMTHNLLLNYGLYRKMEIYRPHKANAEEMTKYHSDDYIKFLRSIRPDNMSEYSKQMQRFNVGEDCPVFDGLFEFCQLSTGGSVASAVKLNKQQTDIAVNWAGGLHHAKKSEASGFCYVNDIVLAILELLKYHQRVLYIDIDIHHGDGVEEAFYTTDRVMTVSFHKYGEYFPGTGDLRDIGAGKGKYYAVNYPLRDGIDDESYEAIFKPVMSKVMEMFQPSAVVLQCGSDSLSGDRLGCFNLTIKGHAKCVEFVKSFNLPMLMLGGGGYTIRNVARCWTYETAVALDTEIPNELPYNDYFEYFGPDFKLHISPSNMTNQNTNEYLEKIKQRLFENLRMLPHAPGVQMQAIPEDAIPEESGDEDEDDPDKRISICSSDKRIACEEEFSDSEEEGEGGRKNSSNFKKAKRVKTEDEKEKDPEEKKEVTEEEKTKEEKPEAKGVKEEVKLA
# T1 sequence (Q9UBN7 whole entry, looked up): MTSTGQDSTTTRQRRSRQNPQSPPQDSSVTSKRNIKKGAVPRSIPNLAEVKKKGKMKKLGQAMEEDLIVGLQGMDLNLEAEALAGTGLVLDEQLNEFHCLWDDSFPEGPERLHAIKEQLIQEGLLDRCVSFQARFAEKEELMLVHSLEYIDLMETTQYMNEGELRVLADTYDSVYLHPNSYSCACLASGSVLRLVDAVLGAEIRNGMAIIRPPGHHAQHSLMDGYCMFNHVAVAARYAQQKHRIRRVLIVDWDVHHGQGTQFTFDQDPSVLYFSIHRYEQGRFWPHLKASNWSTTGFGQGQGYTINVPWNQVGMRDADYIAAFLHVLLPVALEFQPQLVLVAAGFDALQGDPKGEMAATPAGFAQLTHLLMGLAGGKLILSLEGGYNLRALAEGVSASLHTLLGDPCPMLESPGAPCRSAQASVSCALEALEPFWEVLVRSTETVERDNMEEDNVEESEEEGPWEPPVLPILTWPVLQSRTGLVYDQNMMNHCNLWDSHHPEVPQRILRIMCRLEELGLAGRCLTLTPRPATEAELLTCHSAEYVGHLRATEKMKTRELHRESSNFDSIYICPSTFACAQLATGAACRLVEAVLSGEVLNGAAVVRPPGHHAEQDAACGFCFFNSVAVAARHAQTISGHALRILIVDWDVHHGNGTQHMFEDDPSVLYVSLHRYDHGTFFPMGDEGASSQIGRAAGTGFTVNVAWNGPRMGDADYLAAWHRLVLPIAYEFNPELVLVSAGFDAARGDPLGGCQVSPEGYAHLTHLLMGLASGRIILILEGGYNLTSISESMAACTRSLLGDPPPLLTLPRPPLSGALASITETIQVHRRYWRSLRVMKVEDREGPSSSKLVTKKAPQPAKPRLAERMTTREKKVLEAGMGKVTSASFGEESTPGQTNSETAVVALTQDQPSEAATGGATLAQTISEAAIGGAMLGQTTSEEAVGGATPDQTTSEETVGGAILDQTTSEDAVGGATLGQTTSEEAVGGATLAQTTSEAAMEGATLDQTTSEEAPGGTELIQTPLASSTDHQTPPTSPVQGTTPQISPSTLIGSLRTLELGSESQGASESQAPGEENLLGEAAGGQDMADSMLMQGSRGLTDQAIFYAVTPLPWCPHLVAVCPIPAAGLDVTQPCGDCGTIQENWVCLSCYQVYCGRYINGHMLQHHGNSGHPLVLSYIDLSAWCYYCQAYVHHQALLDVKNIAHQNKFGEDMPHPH
structure (smiles),measurement,setting,value
COc1cc(NC(=O)NOCCCCCC(=O)NO)c2ncccc2c1,CI,[1],0.48
same,CI,[2],0.63
same,CI,[3],0.51
same,CI,CAL-27 [4],0.5
same,CI,[5],0.49
same,CI,CAL-27 [6],0.67
same,CI,CAL-27 [7],0.41
same,CI,CAL-27 [8],0.86
same,CI,CAL-27 [9],0.4
same,CI,CAL-27 [10],0.6
same,Activity,CAL-27 [11],Active
same,CI,[12],0.62
same,CI,[13],0.85
same,CI,[14],0.49
same,CI,[15],0.47
same,CI,[16],0.52
COc1cc(NC(=O)NOCCCCCC(=O)NO)c2nccc(C)c2c1,Activity,CAL-27 [17],Active
same,CI,CAL-27 [18],<0.2
COc1cc(NC(=O)NOCCCCCC(=O)NO)c2nc(OC)cc(C)c2c1,Activity,CAL-27 [19],33.3%
